# Compound activity as filed in PubChem BioAssay.
# This is a sample that favours compounds with a hit; in the whole collection about 2.9% have one here.
# S100A4 inh HTS: S100A4-myosin IIA interaction inhibition. inhibition, % at 10.7 µM. AID 652163. S100A4/TAMRA-MyoIIA peptide fluorescence polarization. 360,000 compounds, 0.14% hits. P26447;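 active = mean inhibition of at least 70% across replicates, with every replicate also reaching that level; inconclusive = mean inhibition reaches 70% but some replicates fall short; inactive = mean inhibition below 70%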
# Target sequence (P26447 whole entry, looked up): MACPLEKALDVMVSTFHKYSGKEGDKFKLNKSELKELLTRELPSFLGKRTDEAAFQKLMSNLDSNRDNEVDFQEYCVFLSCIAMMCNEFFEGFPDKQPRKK
#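 incubation = readout 5 min after mixing, signal stable up to 60 min | system = S100A4 monomer protein | buffer or medium = HEPES pH 7.2 with CaCl2, KCl, NaCl, DTT, Triton | benchmarks = neutral control DMSO, positive control TFP | also added = fluorescent myosin IIA peptide, 5 nM | compound dosing = one concentration per compound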
# ERAP1 inh: blocks human ERAP1 aminopeptidase activity. Q9NZ08. recombinant ERAP1, Leu-AMC fluorescence, 60 min. 340,000 compounds, 0.15% hits. inhibition, % at 10.7 µM;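 active = mean replicate inhibition of at least 30%, or all replicates individually reaching that 30% level; inactive = mean below 30% and not every replicate reaching it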;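 also: 0% = neutral control wells and 100% = L-leucinethiol positive control wells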
# SIRT5 inh: blocks human SIRT5 desuccinylation of peptide. Q9NXA8. Purified SirT5, succinyl-peptide AMC, trypsin-coupled fluorescence. inhibition, % at 15 µM. 330,000 compounds, 1.1% hits. AID 652115; in the data active = inhibition above about 15%; inconclusive = no clear call, values can overlap the other calls
# Target sequence (Q9NXA8 whole entry, looked up): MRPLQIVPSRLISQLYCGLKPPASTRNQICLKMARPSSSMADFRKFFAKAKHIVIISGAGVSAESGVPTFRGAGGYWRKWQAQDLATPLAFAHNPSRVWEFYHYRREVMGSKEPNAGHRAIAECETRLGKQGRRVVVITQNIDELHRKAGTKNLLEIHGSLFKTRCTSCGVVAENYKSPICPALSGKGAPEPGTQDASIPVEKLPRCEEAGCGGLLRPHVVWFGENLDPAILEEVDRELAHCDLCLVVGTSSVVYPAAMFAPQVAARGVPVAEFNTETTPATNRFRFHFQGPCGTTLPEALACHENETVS
# DENV2 CPE: protects cells from dengue virus 2 cytopathic effect. DENV2-infected cells, cytopathic effect rescue, plate reader. CPE inhibition, % at 9.99 µM. 350,000 compounds, 1.7% hits; in the data active = CPE inhibition above about 20%, passing the limit was not always enough; inconclusive = no clear call, values can overlap the other calls; tested in BHK-21 cells;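 also: 0% = median of neutral control wells and 100% = median of positive control wells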
# CAL PDZ FP-1: blocks peptide binding to human CAL PDZ domain | 330,000 compounds, 0.02% hits | purified CAL PDZ, TMR-peptide fluorescence polarization, 1 h | inhibition, % at 20 µM | AID 504414 | Q9HD26;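 active = highest replicate inhibition of at least 40%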;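 also: plate controls were DMSO neutral control wells for no effect and unlabeled competitor peptide control wells for full effect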
#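 Assay system – tagged CAL PDZ protein CerCALP, purified · Timing – 1 h at RT · Compound – single point, 20 µM · Measured by – fluorescence polarization from S- and P-plane intensities, G-factor corrected · Evaluation – inhibition from polarization loss · Probe or stimulus – TMR reporter peptide T*-PRC34 · Buffer or medium – pH 7.4 phosphate-saline buffer, reducing agent, detergent, IgG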
# CAL PDZ FP-2: inhibitors of human CAL PDZ peptide binding; purified CAL PDZ, TMR-peptide fluorescence polarization, 1 h; inhibition, % at 24.9 µM; 300,000 compounds, 0.92% hits; AID 602252;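 active = mean inhibition of at least 30% with at least half of replicates also reaching 30%; inconclusive = no clear call, values can overlap the other calls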;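 also: 0% = DMSO neutral control and 100% = excess unlabeled competitor peptide PRC23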
# An asterisk follows results filed as active; ? = inconclusive; / = no result given; ! = not active in a repeat.
SMILES,S100A4 inh HTS,ERAP1 inh,SIRT5 inh,DENV2 CPE,CAL PDZ FP-1,CAL PDZ FP-2
CCCC#Cc1ccc([C@H]2[C@H](C#N)N(C(=O)C3CC3)[C@H]2CO)cc1,30,0,2,10,/,/
COc1cc(NS(=O)(=O)c2ccc(NC(=S)Nc3ccccc3)cc2)nc(OC)n1,-12,3,-3,-4,111*,-7
Cc1ccc(S(=O)(=O)N(C)C[C@H]2OCCCC[C@H](C)Oc3ccc(NS(=O)(=O)c4ccccc4)cc3C(=O)N([C@H](C)CO)C[C@H]2C)cc1,-11,3,27*,3,/,/
O=C(Nc1ccccc1Oc1ccsc1C(=O)O)c1ccccc1,-1,-4,-2,0,-3,39*
C[C@H]1CN([C@@H](C)CO)C(=O)c2c(c3ccccc3n2C)-c2ccccc2CO[C@H]1CN(C)Cc1ccccc1,-27,2,19*,1,/,/
O=C(CCN1C(=O)C2CC=CCC2C1=O)NC1CCCCC1 (stereo unspecified),-2,5,1,0,-1,2
C[C@@H]1CN([C@@H](C)CO)C(=O)c2ccccc2-c2ccccc2CO[C@H]1CN(C)Cc1ccccc1C(F)(F)F,?,-3,28*,-9,/,/
COc1ccccc1CNC(=O)[C@@H](NC(=O)C1CCN(C(=O)[C@@H]2CCCN2)CC1)C(C)C,-2,/,/,-2,0,-2
O=C(Nc1ccc(F)cc1)N[C@H]1CC[C@@H](CC(=O)N2CCCCC2)O[C@H]1CO,5,1,-1,6,/,/
O=S(=O)(c1ccccc1)N1CC2(C1)[C@H](c1ccccc1)[C@@H](CO)N2CC1CCOCC1,-6,-9,-2,36*,/,/
COc1cccc(NC(=O)N(C)C[C@H]2Oc3cc(-c4ccccc4F)ccc3S(=O)(=O)N([C@@H](C)CO)C[C@H]2C)c1,-6,5,19*,-6,/,/
C[C@@H]1CCCCO[C@@H](CN(C)Cc2ccc(Cl)c(Cl)c2)[C@@H](C)CN([C@H](C)CO)C(=O)c2cc(NC(=O)Nc3cccc4ccccc34)ccc2O1,-2,-7,/,22*,/,/
CCCCCCCCCCCCCCCC[N+](C)(C)Cc1ccc(F)cc1,-12,96*,14,-2,0,-3
CCC(=O)N1C[C@@H](C)[C@@H](OC)CN(C)C(=O)c2cc(NC(=O)c3cnccn3)ccc2OC[C@@H]1C,9,-3,-1,4,/,/
CCOC(=O)CNC(=O)C12CC3CC(CC(C3)C1)C2,0,-4,16*,-3,0,-7
Cc1ccc(C(=O)CN(Cc2ccccc2)C2=NCCS2)cc1,0,3,-10,9,-1,6
CO[C@H]1CN(C)C(=O)c2cc(NC(=O)c3ccccc3F)ccc2OC[C@H](C)N(CC2CCOCC2)C[C@H]1C,-4,-5,7,81*,/,/
O=C1CCC(C(=O)N2CCC(CO)CC2)CN1Cc1ccc(Cl)cc1 (stereo unspecified),1,1,0,10,0,1
C[C@@H]1CN([C@@H](C)CO)C(=O)c2cc(NC(=O)c3ccncc3)ccc2O[C@@H]1CN(C)C(=O)Nc1ccc(C(F)(F)F)cc1,0,-7,4,-1,/,/
CCOC(=O)[C@H]1[C@H]2COc3ccc(Br)cc3[C@@H]2N2C(=O)CN(Cc3ccc(Cl)cc3)C(=O)[C@@]12C,-9,1,4,3,0,-4
Cc1ccc(C2(C)NC(=O)N(CC(=O)Nc3ccccc3C(=O)NC3CCCC3)C2=O)cc1 (stereo unspecified),-2,1,0,62*,-3,-2
CC1CCN(C(=O)C2CCC(=O)N(Cc3ccc(Cl)cc3)C2)CC1 (stereo unspecified),-3,-4,23*,-4,0,-2
C[C@@H]1CN([C@H](C)CO)C(=O)c2cc(NS(=O)(=O)c3ccccc3)ccc2O[C@@H](C)CCCCO[C@H]1CN(C)Cc1ccc(C(F)(F)F)cc1,-12,-2,19*,-8,/,/
C[C@H]1CN([C@@H](C)CO)C(=O)c2ccccc2-c2ccccc2CO[C@H]1CN(C)Cc1cccc(C(F)(F)F)c1,5,0,2,-12,/,/
